Data reported in ChEMBL document CHEMBL4390645, “Novel prenyloxy chalcones as potential leishmanicidal and trypanocidal agents: Design, synthesis and evaluation” (Eur J Med Chem, 2019).
Calls of active or inactive are those of the source. No cut-off for these calls is given here.

Key:
Leishmania major = test: Antileishmanial activity against Leishmania major amastigotes; type: functional, organism-based
Leishmania donovani = test: Antileishmanial activity against Leishmania donovani amastigotes; type: functional, organism-based
Trypanosoma cruzi [1] = test: Antitrypanosomal activity against Trypanosoma cruzi MHOM/MX/1994/INC5 epimastigotes assessed as metabolic inhibition at 10 ug/ml after 24 hrs by MTT assay relative to control; type: functional; conditions: MHOM/MX/1994/INC5, 24 h
Leishmania mexicana [2] = test: Antileishmanial activity against Leishmania mexicana MNYC-BZ/62/M379 promastigotes assessed as metabolic inhibition at 10 ug/ml after 24 hrs by MTT assay relative to control; type: functional; conditions: MNYC-BZ/62/M379, 24 h
Procedure, shortened: (§1)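 Stationary-phase (7-day) metacyclic promastigotes, 5 x 10^5 per well in 100 µL RPMI 1640 with 10% heat-inactivated FBS and penicillin-streptomycin. Compounds from 10 mg/mL DMSO stock, diluted in PBS. Screen at 10 µg/mL in triplicate; actives serially diluted from 20 µg/mL. 27°C, dark, 24 h, then MTT 24 h. SDS/HCl solubilization, A570 vs blank. IC50 by Probit. Amphotericin B reference.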

[3] = Selectivity index, ratio of CC50 for mouse J774.A1 cells to IC50 for antitrypanosomal activity against Trypanosoma cruzi MHOM/MX/1994/INC5 epimastigotes; type: toxicity; conditions: read-out: Ratio CC50/IC50
Procedure, shortened: (§2)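 SI = CC50 (J774A.1, 20 h MTT) divided by parasite IC50 (24 h MTT), both Probit-derived.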

Trypanosoma cruzi [4] = test: Antitrypanosomal activity against Trypanosoma cruzi MHOM/MX/1994/INC5 epimastigotes assessed as growth inhibition measured after 24 hrs by MTT assay; type: functional, organism-based; conditions: MHOM/MX/1994/INC5, 24 h
[5] = Cytotoxicity against mouse J774.A1 cells assessed as reduction in cell viability measured after 20 hrs by MTT assay; type: cell-based
Procedure, shortened: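 J774A.1 macrophages, 5x10^4/well, preincubated 24 h at 37 °C, 5% CO2. Compounds at several concentrations in triplicate for 20 h, untreated cells as control. MTT added for 4 h, then 10% SDS/0.01N HCl, absorbance read. CC50 by Probit concentration-response.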

Leishmania mexicana [6] = test: Antileishmanial activity against Leishmania mexicana MNYC-BZ/62/M379 promastigotes assessed as growth inhibition measured after 24 hrs by MTT assay; type: functional, organism-based; conditions: MNYC-BZ/62/M379, 24 h; procedure, shortened: as §1
[7] = Selectivity index, ratio of CC50 for mouse J774.A1 cells to IC50 for antileishmanial activity against Leishmania mexicana MNYC-BZ/62/M379 promastigotes; type: toxicity; conditions: read-out: Ratio CC50/IC50; procedure, shortened: as §2
Trypanosoma cruzi [8] = test: Induction of morphological changes in Trypanosoma cruzi MHOM/MX/1994/INC5 epimastigotes assessed as decrease in cell density measured after 24 hrs by giemsa staining using light microscopic method; type: functional, organism-based
Procedure, shortened: (§3)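 Parasites exposed 24 h to a range of compound concentrations, Giemsa-stained, examined by light microscopy at 100x for morphology and cell density.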

Leishmania mexicana [9] = test: Induction of morphological changes in Leishmania mexicana MNYC-BZ/62/M379 promastigotes assessed as decrease in cell density at 1.25 to 20 ug/ml measured after 24 hrs by giemsa staining using light microscopic method; type: functional, organism-based; procedure, shortened: as §3
Leishmania mexicana [10] = test: Induction of morphological changes in Leishmania mexicana MNYC-BZ/62/M379 promastigotes assessed as rounded cells at 3 multiples of IC50 concentration and measured after 24 hrs by giemsa staining using light microscopic method; type: functional, organism-based
Leishmania mexicana [11] = test: Induction of morphological changes in Leishmania mexicana MNYC-BZ/62/M379 promastigotes assessed as decrease in flagella length at 3 multiples of IC50 concentration and measured after 24 hrs by giemsa staining using light microscopic method; type: functional, organism-based
Leishmania mexicana [12] = test: Induction of morphological changes in Leishmania mexicana MNYC-BZ/62/M379 promastigotes assessed as cell death at 3 multiples of IC50 concentration and measured after 24 hrs by giemsa staining using light microscopic method; type: functional, organism-based
Leishmania mexicana [13] = test: Antileishmanial activity against Leishmania mexicana MNYC-BZ/62/M379 promastigotes assessed as metabolic inhibition at 0.5 ug/ml after 24 hrs by MTT assay relative to control; type: functional; conditions: MNYC-BZ/62/M379, 24 h

## COc1ccc(/C=C/C(=O)c2ccc(OC/C=C(\C)CCC=C(C)C)cc2)cc1
Leishmania major
  IC50: 1.4 to 88.8 µM
Leishmania donovani
  IC50: 1.4 to 88.8 µM

## COc1cc(/C=C/C(=O)c2ccc(OCC=C(C)C)c(OC)c2)ccc1OCC=C(C)C
Trypanosoma cruzi [1]
  inhibition at 10 µg/mL: 20%
Leishmania mexicana [2]
  inhibition at 10 µg/mL: 3.9%

## COc1ccc(/C=C/C(=O)c2ccc(OC/C=C(\C)CCC=C(C)C)c(OC)c2)cc1
Trypanosoma cruzi [1]
  inhibition at 10 µg/mL: -11.6%
Leishmania mexicana [2]
  inhibition at 10 µg/mL: 0%

## CC(C)=CCOc1ccccc1/C=C/C(=O)c1ccccc1
Leishmania major
  IC50: 1.4 to 88.8 µM
Leishmania donovani
  IC50: 1.4 to 88.8 µM

## COc1cc(C(=O)/C=C/c2ccc(O)cc2)ccc1OC/C=C(\C)CCC=C(C)C
Trypanosoma cruzi [1]
  inhibition at 10 µg/mL: -5.5%
Leishmania mexicana [2]
  inhibition at 10 µg/mL: 4.9%

## COc1cc(/C=C/C(=O)c2ccc(O)cc2)ccc1OC/C=C(\C)CCC=C(C)C
Trypanosoma cruzi [1]
  inhibition at 10 µg/mL: 20.4%
Leishmania mexicana [2]
  inhibition at 10 µg/mL: 17.6%

## COc1cc(C(=O)/C=C/c2cc(OC)c(OC)c(OC)c2)ccc1OC/C=C(\C)CCC=C(C)C
Trypanosoma cruzi [1]
  inhibition at 10 µg/mL: -0.8%
Leishmania mexicana [2]
  inhibition at 10 µg/mL: 2.1%

## COc1cc(/C=C/C(=O)c2ccc(OC/C=C(\C)CCC=C(C)C)c(OC)c2)ccc1OCC=C(C)C
Trypanosoma cruzi [1]
  inhibition at 10 µg/mL: 43.9%
[3]
  selectivity ratio: 27.4
Leishmania mexicana [2]
  inhibition at 10 µg/mL: -8%
Trypanosoma cruzi [4]
  IC50: 30.1 µM
[5]
  CC50 at 20 h: 825 µM

## COc1ccc(C(=O)/C=C/c2ccc(OCC=C(C)C)c(OC)c2)cc1OC
Trypanosoma cruzi [1]
  inhibition at 10 µg/mL: 11.8%
Leishmania mexicana [2]
  inhibition at 10 µg/mL: 48.3%
Leishmania mexicana [6]
  IC50: 31.8 µM
[7]
  selectivity ratio: 55.1
[5]
  CC50 at 20 h: 1750 µM

## CC(C)=CCC/C(C)=C/COc1ccccc1/C=C/C(=O)c1ccccc1
Leishmania major
  IC50: 1.4 to 88.8 µM
Leishmania donovani
  IC50: 1.4 to 88.8 µM

## CC(C)=CCC/C(C)=C/CC/C(C)=C/COc1cccc(/C=C/C(=O)c2ccccc2)c1
Leishmania major
  IC50: 1.4 to 88.8 µM
Leishmania donovani
  IC50: 1.4 to 88.8 µM

## COc1cc(/C=C/C(=O)c2ccc(O)cc2)ccc1OCC=C(C)C
Trypanosoma cruzi [1]
  inhibition at 10 µg/mL: 23.8%
Leishmania mexicana [2]
  inhibition at 10 µg/mL: 17.7%

## CC1CS(=O)(=O)CCN1/N=C/c1ccc([N+](=O)[O-])o1 (stereo not drawn) [NIFURTIMOX]
[3]
  selectivity ratio: 23.1
Trypanosoma cruzi [4]
  IC50: 8.7 µM
[5]
  CC50 at 20 h: 201 µM

## COc1cc(C(=O)/C=C/c2ccc(O)cc2)ccc1OCC=C(C)C
Trypanosoma cruzi [1]
  inhibition at 10 µg/mL: 16.3%
Leishmania mexicana [2]
  inhibition at 10 µg/mL: 4.6%

## COc1cc(C(=O)/C=C/c2ccc(OC/C=C(\C)CCC=C(C)C)c(OC)c2)ccc1OCC=C(C)C
Trypanosoma cruzi [1]
  inhibition at 10 µg/mL: 33.2%
Leishmania mexicana [2]
  inhibition at 10 µg/mL: -3.2%

## COc1ccc(/C=C/C(=O)c2ccc(OCC=C(C)C)c(OC)c2)cc1OC
Trypanosoma cruzi [1]
  inhibition at 10 µg/mL: 25.3%
Leishmania mexicana [2]
  inhibition at 10 µg/mL: 15.6%

## COc1ccc(C(=O)/C=C/c2ccc(OCC=C(C)C)c(OC)c2)cc1
Trypanosoma cruzi [1]
  inhibition at 10 µg/mL: 2.6%
Leishmania mexicana [2]
  inhibition at 10 µg/mL: 25.5%

## CC(C)=CCC/C(C)=C/COc1cccc(/C=C/C(=O)c2ccccc2)c1
Leishmania major
  IC50: 1.4 to 88.8 µM
Leishmania donovani
  IC50: 1.4 to 88.8 µM

## COc1cc(/C=C/C(=O)c2cc(OC)c(OC)c(OC)c2)ccc1OC/C=C(\C)CCC=C(C)C
Trypanosoma cruzi [1]
  inhibition at 10 µg/mL: 31.6%
Leishmania mexicana [2]
  inhibition at 10 µg/mL: 11.3%

## COc1ccc(/C=C/C(=O)c2ccc(OC/C=C(\C)CCC=C(C)C)c(OC)c2)cc1OC
Trypanosoma cruzi [1]
  inhibition at 10 µg/mL: 28.3%
Leishmania mexicana [2]
  inhibition at 10 µg/mL: 27.3%

## O=C(Cn1ccnc1[N+](=O)[O-])NCc1ccccc1 [BENZNIDAZOLE]
Trypanosoma cruzi [1]
  inhibition at 10 µg/mL: 77.4%
Trypanosoma cruzi [4]
  IC50: 42.3 µM
[5]
  CC50 at 20 h: 352 µM

## COc1cc(C(=O)/C=C/c2cc(OC)c(OC)c(OC)c2)ccc1OCC=C(C)C
Trypanosoma cruzi [1]
  inhibition at 10 µg/mL: 80.3%
[3]
  selectivity ratio: 1.43
Leishmania mexicana [2]
  inhibition at 10 µg/mL: 59.1%
Leishmania mexicana [6]
  IC50: 20.7 µM
[7]
  selectivity ratio: 1.24
Trypanosoma cruzi [4]
  IC50: 17.8 µM
[5]
  CC50 at 20 h: 25.6 µM

## CC(C)=CCC/C(C)=C/CC/C(C)=C/COc1ccccc1/C=C/C(=O)c1ccccc1
Leishmania major
  IC50: 1.4 to 88.8 µM
Leishmania donovani
  IC50: 1.4 to 88.8 µM

## COc1cc(/C=C/C(=O)c2cc(OC)c(OC)c(OC)c2)ccc1OCC=C(C)C
Trypanosoma cruzi [1]
  inhibition at 10 µg/mL: 84%
Trypanosoma cruzi [8]
  Activity: Dose-dependent effect
[3]
  selectivity ratio: 75.1
Leishmania mexicana [2]
  inhibition at 10 µg/mL: 71.3%
Leishmania mexicana [9]
  Activity: Active
Leishmania mexicana [6]
  IC50: 16.2 µM
Leishmania mexicana [10]
  Activity: Active
[7]
  selectivity ratio: 80.9
Trypanosoma cruzi [4]
  IC50: 17.5 µM
Leishmania mexicana [11]
  Activity: Active
[5]
  CC50 at 20 h: 1310 µM
Leishmania mexicana [12]
  Activity: Active

## COc1ccc(C(=O)/C=C/c2ccc(OC/C=C(\C)CCC=C(C)C)c(OC)c2)cc1OC
Trypanosoma cruzi [1]
  inhibition at 10 µg/mL: 22%
Leishmania mexicana [2]
  inhibition at 10 µg/mL: 13.5%

## COc1cc(/C=C/C(=O)c2ccc(OC/C=C(\C)CCC=C(C)C)c(OC)c2)ccc1OC/C=C(\C)CCC=C(C)C
Trypanosoma cruzi [1]
  inhibition at 10 µg/mL: 45%
[3]
  selectivity ratio: 33.5
Leishmania mexicana [2]
  inhibition at 10 µg/mL: 1%
Trypanosoma cruzi [4]
  IC50: 30.4 µM
[5]
  CC50 at 20 h: 1020 µM

## C[C@@H]1[C@H](O)[C@@H](C)/C=C/C=C/C=C/C=C/C=C/C=C/C=C/[C@H](O[C@@H]2O[C@H](C)[C@@H](O)[C@H](N)[C@@H]2O)C[C@@H]2O[C@](O)(C[C@@H](O)C[C@@H](O)[C@H](O)CC[C@@H](O)C[C@@H](O)CC(=O)O[C@H]1C)C[C@H](O)[C@H]2C(=O)O [AMPHOTERICIN B]
Leishmania mexicana [6]
  IC50: 0.28 µM
[7]
  selectivity ratio: 216
[5]
  CC50 at 20 h: 60.7 µM
Leishmania mexicana [13]
  inhibition at 0.5 µg/mL: 99%

## COc1ccc(/C=C/C(=O)c2ccc(OCC=C(C)C)c(OC)c2)cc1
Trypanosoma cruzi [1]
  inhibition at 10 µg/mL: 7.9%
Leishmania mexicana [2]
  inhibition at 10 µg/mL: 1%

## COc1ccc(C(=O)/C=C/c2ccc(OC/C=C(\C)CCC=C(C)C)c(OC)c2)cc1
Trypanosoma cruzi [1]
  inhibition at 10 µg/mL: 13.7%
Leishmania mexicana [2]
  inhibition at 10 µg/mL: 0.7%

## CC(C)=CCOc1cccc(/C=C/C(=O)c2ccccc2)c1
Leishmania major
  IC50: 1.4 to 88.8 µM
Leishmania donovani
  IC50: 1.4 to 88.8 µM
